Measured values taken from ChEMBL document CHEMBL1128396, “Synthesis and biological evaluation of a series of new parenteral optically active 3-[[(N-alkylpyridinium-4'-yl)thio]methyl]-2-oxaisocephems” (1995).
In brackets after ≈: the same amount, converted by molar mass.

Assays:
Type in all cases: functional
Escherichia coli = assay: Antibacterial activity was determined against Escherichia coli NIHJ JC-2 (Gram-negative)
Method in brief: (§1)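 2-fold agar dilution on Müller-Hinton agar. Overnight broth cultures were diluted to about 10^6 CFU/mL, and 10^4 CFU/spot was applied to plates with graded drug concentrations. Plates were incubated 18 h at 37 °C.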

Enterococcus faecalis [1] = assay: In vitro antibacterial activity against clinical isolates Enterococcus faecalis was determined; method in brief: as §1
Enterococcus faecalis [2] = assay: Antibacterial activity was determined against Enterococcus faecalis ATCC 21212 (Gram-positive); method in brief: as §1
Klebsiella pneumoniae = assay: Antibacterial activity was determined against Klebsiella pneumoniae NCTC 9632 (Gram-negative); method in brief: as §1
Mus musculus [3] = assay: Antibacterial activity was determined against MRSA 5120 at a challenge dose of 7.6*10e7 (cells/mouse) administered subcutaneously; settings: sc
Method in brief: (§2)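 Cultures were grown overnight at 37 °C in tryptic soy broth (S. aureus, MRSA, E. faecalis) or Müller-Hinton broth (E. coli, S. pneumoniae). Graded doses were given subcutaneously 1 h post-infection. ED50 was calculated by probit from day-7 survival, with 95% confidence limits.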

Mus musculus [4] = assay: Antibacterial activity was determined against Staphylococcus aureus Smith at a challenge dose of 1.32*10e7 (cells/mouse) administered subcutaneously (value in parentheses indicates 95% CL); settings: sc
Method in brief: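 Cultures were grown overnight at 37 °C in tryptic soy broth (S. aureus, MRSA, E. faecalis) or Müller-Hinton broth (E. coli, S. pneumoniae). Graded doses were given subcutaneously 1 h post-infection.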

Mus musculus [5] = assay: Antibacterial activity was determined against Escherichia coli 29 at a challenge dose of 1.35*10e6 (cells/mouse) administered subcutaneously; settings: sc; method in brief: as §2
Mus musculus [6] = assay: Antibacterial activity was determined against Enterococcus faecalis C 0063 at a challenge dose of 7.00*10e7 (cells/mouse) administered subcutaneously; settings: sc; method in brief: as §2
Pseudomonas aeruginosa = assay: Antibacterial activity was determined against Pseudomonas aeruginosa ATCC 10145 (Gram-negative); method in brief: as §1
Staphylococcus aureus [7] = assay: In vitro antibacterial activity against clinical isolates methicillin-resistant Staphylococcus aureus was determined
Method in brief: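 2-fold agar dilution on Müller-Hinton agar. Overnight broth cultures were diluted to about 10^6 CFU/mL, and 10^4 CFU/spot was applied to plates with graded drug concentrations.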

Staphylococcus aureus [8] = assay: Antibacterial activity was determined against Methicillin-resistant Staphylococcus aureus (MRSA) 5038 (Gram-positive)
Staphylococcus aureus [9] = assay: Antibacterial activity was determined against Staphylococcus aureus FDA 209P (Gram-positive); method in brief: as §1
Staphylococcus aureus [10] = assay: […] was determined against MRSA 5120
Serratia marcescens = assay: Antibacterial activity was determined against Serratia marcescens ATCC 12648 (Gram-negative); method in brief: as §1
[11] = system: Staphylococcus epidermidis; assay: Antibacterial activity was determined against Staphylococcus epidermidis ATCC 12228 (Gram-positive); method in brief: as §1
Streptococcus pneumoniae = assay: In vitro antibacterial activity against clinical isolates Ampicillin-insensitive Streptococcus pneumoniae was determined; method in brief: as §1

CO/N=C(\C(=O)N[C@@H]1C(=O)N2C(C(=O)[O-])=C(C[n+]3cccc4c3CCC4)CS[C@H]12)c1csc(N)n1 [CEFPIROME]
MIC (Escherichia coli): 0.05 µg/mL (≈ 0.0972 µM)
MIC50 (Enterococcus faecalis [1]): 50 µg/mL (≈ 97.2 µM)
MIC80 (Enterococcus faecalis [1]): 100 µg/mL (≈ 194 µM)
MIC90 (Enterococcus faecalis [1]): 100 µg/mL (≈ 194 µM)
MIC (Enterococcus faecalis [2]): 25 µg/mL (≈ 48.6 µM)
MIC (Klebsiella pneumoniae): 0.05 µg/mL (≈ 0.0972 µM)
ED50 (Mus musculus [3]): 27.7 mg/kg
ED50 (Mus musculus [4]): 1.72 mg/kg
ED50 (Mus musculus [5]): 0.64 mg/kg
ED50 (Mus musculus [6]): > 100 mg/kg
MIC (Pseudomonas aeruginosa): 6.25 µg/mL (≈ 12.1 µM)
MIC50 (Staphylococcus aureus [7]): 50 µg/mL (≈ 97.2 µM)
MIC80 (Staphylococcus aureus [7]): 100 µg/mL (≈ 194 µM)
MIC90 (Staphylococcus aureus [7]): 100 µg/mL (≈ 194 µM)
MIC (Staphylococcus aureus [8]): 100 µg/mL (≈ 194 µM)
MIC (Staphylococcus aureus [9]): 0.39 µg/mL (≈ 0.758 µM)
MIC (Staphylococcus aureus [10]): 50 µg/mL (≈ 97.2 µM)
MIC (Serratia marcescens): 0.2 µg/mL (≈ 0.389 µM)
MIC [11]: 0.39 µg/mL (≈ 0.758 µM)
MIC50 (Streptococcus pneumoniae): 0.39 µg/mL (≈ 0.758 µM)
MIC80 (Streptococcus pneumoniae): 0.78 µg/mL (≈ 1.52 µM)
MIC90 (Streptococcus pneumoniae): 0.78 µg/mL (≈ 1.52 µM)
